Columns and labels:
Mus musculus [1] = experiment: Antitumor activity against intraperitoneally implanted lymphoid leukemia (LE1210) tumor system at dose 100 mg/kg; format: functional; conditions: route intraperitoneal
Method in brief: (§1)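 Murine-screen tumor implanted intraperitoneally and treated at the listed mg/kg doses under standard NCI protocols. Activity is read out as T/C, the treated-to-control ratio.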

Mus musculus [2] = experiment: Antitumor activity against intraperitoneally implanted lymphoid leukemia (LE1210) tumor system at dose 12.5 mg/kg; format: functional; conditions: route intraperitoneal; method in brief: as §1
Mus musculus [3] = experiment: Antitumor activity against intraperitoneally implanted lymphoid leukemia (LE1210) tumor system at dose 25 mg/kg; format: functional; conditions: route intraperitoneal; method in brief: as §1
Mus musculus [4] = experiment: Antitumor activity against intraperitoneally implanted lymphoid leukemia (LE1210) tumor system at dose 50 mg/kg; format: functional; conditions: route intraperitoneal; method in brief: as §1
Mus musculus [5] = experiment: Antitumor activity against intraperitoneally implanted lymphoid leukemia (LE1210) tumor system at dose 6.25 mg/kg; format: functional; conditions: route intraperitoneal; method in brief: as §1
P388 [6] = experiment: Antitumor activity against intraperitoneally implanted lymphocytic leukemia (P388) system at dose 16 mg/kg; format: functional, Mus musculus; conditions: route intraperitoneal; method in brief: as §1
P388 [7] = experiment: Antitumor activity against intraperitoneally implanted lymphocytic leukemia (P388) system at dose 4 mg/kg; format: functional, Mus musculus; conditions: route intraperitoneal; method in brief: as §1
P388 [8] = experiment: Antitumor activity against intraperitoneally implanted lymphocytic leukemia (P388) system at dose 8 mg/kg; format: functional, Mus musculus; conditions: route intraperitoneal; method in brief: as §1
[9] = Antitumor activity against intracerebrally implanted ependymoblastoma (EM) tumor system at dose 16 mg/kg; format: functional
Method in brief: (§2)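 Tumor implanted […] and treated at the listed mg/kg doses under standard NCI protocols. Activity is read out as T/C, the treated-to-control ratio.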

[10] = Antitumor activity against intracerebrally implanted ependymoblastoma (EM) tumor system at dose 4 mg/kg; format: functional; method in brief: as §2
[11] = Antitumor activity against intracerebrally implanted ependymoblastoma (EM) tumor system at dose 8 mg/kg; format: functional; method in brief: as §2
P388 [12] = experiment: Antitumor activity against intraperitoneally implanted P388 lymphocytic leukemia (P388) system at dose 300 mg/kg; format: functional, Mus musculus; conditions: route intraperitoneal
Method in brief: (§3)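 P388 lymphocytic leukemia inoculated intraperitoneally and run under standard NCI screening protocols. Each compound was tested at several graded doses in mg/kg. Activity was read out as T/C for each dose, with confirmatory activity judged by the NCI criteria.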

P388 [13] = experiment: Antitumor activity against intraperitoneally implanted P388 lymphocytic leukemia (P388) system at dose 37.5 mg/kg; format: functional, Mus musculus; conditions: route intraperitoneal; method in brief: as §3
P388 [14] = experiment: Antitumor activity against intraperitoneally implanted P388 lymphocytic leukemia (P388) system at dose 75 mg/kg; format: functional, Mus musculus; conditions: route intraperitoneal; method in brief: as §3
P388 [15] = experiment: Antitumor activity against intraperitoneally implanted P388 lymphocytic leukemia (P388) system at dose 9.38 mg/kg; format: functional, Mus musculus; conditions: route intraperitoneal; method in brief: as §3
P388 [16] = experiment: Antitumor activity against intraperitoneally implanted P388 lymphocytic leukemia (P388) system at dose 105 mg/kg; format: functional, Mus musculus; conditions: route intraperitoneal; method in brief: as §3
P388 [17] = experiment: Antitumor activity against intraperitoneally implanted P388 lymphocytic leukemia (P388) system at dose 18.75 mg/kg; format: functional, Mus musculus; conditions: route intraperitoneal; method in brief: as §3
P388 [18] = experiment: Antitumor activity against intraperitoneally implanted P388 lymphocytic leukemia (P388) system at dose 50 mg/kg; format: functional, Mus musculus; conditions: route intraperitoneal; method in brief: as §3
P388 [19] = experiment: Antitumor activity against intraperitoneally implanted P388 lymphocytic leukemia (P388) system at dose 100 mg/kg; format: functional, Mus musculus; conditions: route intraperitoneal; method in brief: as §3
P388 [20] = experiment: Antitumor activity against intraperitoneally implanted P388 lymphocytic leukemia (P388) system at dose 12.5 mg/kg; format: functional, Mus musculus; conditions: route intraperitoneal; method in brief: as §3
P388 [21] = experiment: Antitumor activity against intraperitoneally implanted P388 lymphocytic leukemia (P388) system at dose 25 mg/kg; format: functional, Mus musculus; conditions: route intraperitoneal; method in brief: as §3

`COc1cc2c3c(c1)-c1c(ccc(OC)c1OC)CC3N(CCN(CCCl)CCCl)CC2` (stereo unspecified) gave a T/C (Mus musculus [1]) of 87, a T/C (Mus musculus [2]) of 98 and a T/C (Mus musculus [3]) of 101. It also gave a T/C (Mus musculus [4]) of 101, a T/C (Mus musculus [5]) of 101 and a T/C (P388 [6]) of 113. For the same compound, the T/C (P388 [7]) was 106, the T/C (P388 [8]) was 127 and the T/C [9] was 108. For the same compound, the T/C [10] was 108 and the T/C [11] was 104.

In the case of `COc1ccc2c(c1O)-c1cccc3c1C(C2)N(CCOC(=O)NCCCl)CC3` (stereo unspecified), the T/C (P388 [12]) is reported as 105, the T/C (P388 [13]) is reported as 97 and the T/C (P388 [14]) is reported as 99. It also gave a T/C (P388 [15]) of 101, a T/C (P388 [16]) of 99 and a T/C (P388 [17]) of 99.

In the case of `COc1ccc2c(c1O)-c1cccc3c1C(C2)N(CCOCCCl)CC3` (stereo unspecified), the T/C (P388 [18]) is reported as 101, the T/C (P388 [19]) is reported as 104 and the T/C (P388 [20]) is reported as 99. It also gave a T/C (P388 [21]) of 107.

Source: ChEMBL document CHEMBL1121504, “Aporphines. 31. Synthesis and antitumor activity of aporphine nitrogen mustards” (1980)
